A selection: hits, their analogues and other compounds. The true share with any hit is near 4%.
KCNQ1 pot – potentiators or activators of KCNQ1 channel, primary screen, cell-based, thallium flux, high-throughput; Potassium voltage-gated channel subfamily KQT member 1 (Homo sapiens), P51787; CHO-K1 KCNQ1, thallium flux FluxOR fluorescence; stronger effect = higher value; B-score at 10 µM; 310,000 compounds, 0.35% hits; AID 2648, 2010;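 active = fluorescence ratio B-score, a plate-corrected score, at least three library SD, with initial intensity B-score within 5 SD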
Target sequence (P51787 whole entry, looked up): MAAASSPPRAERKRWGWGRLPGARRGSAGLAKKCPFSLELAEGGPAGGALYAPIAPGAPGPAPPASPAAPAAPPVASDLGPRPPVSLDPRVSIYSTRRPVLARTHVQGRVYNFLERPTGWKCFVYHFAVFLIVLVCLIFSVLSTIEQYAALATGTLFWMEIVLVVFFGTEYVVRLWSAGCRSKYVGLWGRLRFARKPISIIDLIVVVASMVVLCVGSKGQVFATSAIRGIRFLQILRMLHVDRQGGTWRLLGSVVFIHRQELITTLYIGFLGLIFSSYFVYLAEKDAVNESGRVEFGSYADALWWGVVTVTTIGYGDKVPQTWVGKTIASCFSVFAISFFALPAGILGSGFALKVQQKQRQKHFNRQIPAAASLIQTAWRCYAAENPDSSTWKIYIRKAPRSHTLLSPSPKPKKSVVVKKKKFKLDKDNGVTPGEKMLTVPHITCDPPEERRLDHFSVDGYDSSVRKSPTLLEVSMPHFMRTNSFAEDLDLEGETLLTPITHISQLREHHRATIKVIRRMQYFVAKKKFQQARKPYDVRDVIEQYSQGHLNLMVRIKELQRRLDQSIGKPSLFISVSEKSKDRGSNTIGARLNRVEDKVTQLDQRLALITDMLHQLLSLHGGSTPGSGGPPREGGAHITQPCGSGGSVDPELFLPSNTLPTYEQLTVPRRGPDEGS
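Doses: Single concentration per compound, DMSO matched to controls | Test system: KCNQ1-transfected CHO-K1 cells | Timing: 90 min dye loading and 20 min compound exposure, both at room temperature | Measured by: Kinetic FluxOR thallium fluorescence, 10-s 1-Hz baseline, 110-s post-stimulus read | Medium: Assay buffer with matched DMSO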
KCNK9 inh – KCNK9 potassium channel inhibitors, primary screen, HEK293 cells, thallium flux; FluxOR thallium flux fluorescence; stronger effect = lower value; B-score at 10 µM; 310,000 compounds, 1.2% hits;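 active = ratio B-score over 3 SD below the library mean, with starting fluorescence within 5 SD of its mean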;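 note: negative B-score means less thallium flux so channel inhibition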
PHOSPHO1 inh – PubChem AID 1565; recombinant PHOSPHO1, absorbance phosphatase assay; inhibition, % at 13.3 µM; 290,000 compounds, 1.1% hits; in the data active = inhibition above about 60%
KCNK3 block – human KCNK3 channel inhibitors, primary screen, CHO cells, FluxOR thallium flux, B-score | 340,000 compounds, 0.84% hits | B-score at 10 µM | AID 602410, 2012 | Potassium channel subfamily K member 3 (Homo sapiens), O14649 | FluxOR fluorescence; stronger effect = lower value;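 active = B-score under library mean minus 4 SD, starting fluorescence ratio at most library mean plus 5 SD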;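 note: more negative B-score means stronger inhibition of thallium flux through KCNK3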
KCNQ1 inh – inhibitors of human KCNQ1 channel, primary screen, cell-based, thallium flux, high-throughput. CHO-K1 KCNQ1, FluxOR thallium flux fluorescence; stronger effect = higher value. B-score at 10 µM. 310,000 compounds, 1.3% hits. AID 2642, 2010;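 active = compounds whose thallium flux B-score, printed positive for inhibition, exceeds three library SD while starting fluorescence stays within three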;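 note: channel opened by potassium depolarization with thallium stimulus after 20 min compound exposure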
hERG rescue – hERG rescue from dofetilide block, primary screen, cell-based, CHO-hERG, FluxOR thallium flux, dofetilide IC70 | activation (rescue from dofetilide block), less the hit threshold, % at 10 µM | dofetilide IC70 present | AID 1511, 2009 | 310,000 compounds, 0.51% hits;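 active = activation above the mean of controls blocked by dofetilide plus 5 SD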;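 note: thallium influx through hERG after potassium depolarization seen as dye fluorescence rise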
Hits are given with their value.

For CCC1CCC2(CC1)NC(=O)N(CC(=O)N1CCc3ccccc31)C2=O (centres undefined) the results were KCNK3 block inactive.
`CN(C)c1ccc(C(c2ccc(N(C)C)cc2)c2ccc([N+](=O)[O-])cc2)cc1` gave KCNQ1 pot inactive, KCNK9 inh -7.8, PHOSPHO1 inh inactive, KCNK3 block inactive, KCNQ1 inh inactive and hERG rescue inactive.
For CN(C)c1ccc(C=c2c3ccccc3n3c2cc(-c2ccc(Cl)cc2)[n+]3C)cc1 the results were KCNK3 block -12.
CC(C)N1CCc2c(sc(NC(=O)c3nc4ccccc4s3)c2C(N)=O)C1 was read as KCNQ1 pot inactive, KCNK9 inh inactive, PHOSPHO1 inh inactive, KCNK3 block inactive, KCNQ1 inh inactive and hERG rescue inactive.
For O=S(=O)(c1ccc(F)c(F)c1)N1CCN(c2ccccn2)CC1 the results were KCNQ1 pot inactive, KCNK9 inh inactive, PHOSPHO1 inh inactive, KCNK3 block inactive, KCNQ1 inh inactive and hERG rescue inactive.
Screening O=C(NCCCl)Nc1cc([N+](=O)[O-])ccc1Cl returned KCNQ1 pot inactive, KCNK9 inh inactive, PHOSPHO1 inh inactive, KCNK3 block inactive, KCNQ1 inh inactive and hERG rescue inactive.
`CC1(C)Cc2ccccc2-c2n[nH]c(=S)n21` gave KCNQ1 pot inactive, KCNK9 inh inactive, PHOSPHO1 inh 96, KCNK3 block inactive, KCNQ1 inh inactive and hERG rescue inactive.
For Cc1ccc(NC(=O)C(C)Sc2nc(-c3ccccc3)cc(=O)[nH]2)cc1 (centres undefined) the results were KCNQ1 pot inactive, KCNK9 inh inactive, PHOSPHO1 inh inactive, KCNK3 block inactive, KCNQ1 inh inactive and hERG rescue inactive.
`CC1(C)Cc2c(C#N)c(N)sc(=S)c2CO1` gave KCNQ1 pot inactive, KCNK9 inh inactive, PHOSPHO1 inh 80, KCNK3 block inactive, KCNQ1 inh inactive and hERG rescue inactive.
CCOCc1nnc(NC(=O)c2ccc3c(c2)OCO3)s1 was read as KCNQ1 pot inactive, KCNK9 inh inactive, PHOSPHO1 inh inactive, KCNK3 block inactive, KCNQ1 inh inactive and hERG rescue inactive.
For C/C(=N\NC(=O)c1cccc(F)c1)c1ccc(Br)s1 the results were KCNQ1 pot 11, KCNK9 inh inactive, PHOSPHO1 inh inactive, KCNK3 block inactive, KCNQ1 inh inactive and hERG rescue inactive.
Screening Cc1ccc(OCCNC(=O)c2cc(C(=O)NCCOc3ccc(C)cc3)cc([N+](=O)[O-])c2)cc1 returned KCNQ1 pot inactive, KCNK9 inh inactive, PHOSPHO1 inh inactive, KCNK3 block inactive, KCNQ1 inh 10 and hERG rescue inactive.
`CNC(=S)NNC(=O)c1sccc1OCc1ccc(C)cc1` gave KCNQ1 pot inactive, KCNK9 inh inactive, PHOSPHO1 inh 74, KCNK3 block inactive, KCNQ1 inh inactive and hERG rescue inactive.
For CCN1C(=O)/C(=C/c2ccc(C)s2)NC1=S the results were KCNQ1 pot 10, KCNK9 inh inactive, PHOSPHO1 inh 76, KCNK3 block inactive, KCNQ1 inh inactive and hERG rescue 10.
O=Cc1c(N2CCN(CCO)CC2)nc2ccccn2c1=O was read as KCNQ1 pot inactive, KCNK9 inh inactive, PHOSPHO1 inh inactive, KCNK3 block inactive, KCNQ1 inh 13 and hERG rescue inactive.
S=C(NCc1ccncc1)Nc1cc(Cl)cc(Cl)c1 was read as KCNQ1 pot inactive, KCNK9 inh inactive, PHOSPHO1 inh inactive, KCNK3 block inactive, KCNQ1 inh inactive and hERG rescue inactive.
Cc1ccc(S(=O)(=O)/N=C2/NC(=O)/C(=C/c3cc([N+](=O)[O-])ccc3O)S2)cc1 was read as KCNQ1 pot inactive, KCNK9 inh inactive, PHOSPHO1 inh inactive, KCNK3 block inactive, KCNQ1 inh inactive and hERG rescue inactive.
Screening Cc1cc(C=O)c2c(c1)C=CC1(Oc3ccccc3C(=O)N1C)O2 (centres undefined) returned KCNQ1 pot inactive, KCNK9 inh inactive, PHOSPHO1 inh inactive, KCNQ1 inh inactive and hERG rescue 20.7.
CC(=O)Oc1ccc(N2C(=O)c3cccc4c([N+](=O)[O-])ccc(c34)C2=O)cc1 was read as KCNQ1 pot inactive, KCNK9 inh inactive, PHOSPHO1 inh inactive, KCNK3 block inactive, KCNQ1 inh inactive and hERG rescue inactive.
For COc1ccc(C(C2C(=O)CC(C)(C)CC2=O)C2C(=O)CC(C)(C)CC2=O)cc1COCC(F)(F)F the results were KCNQ1 pot inactive, KCNK9 inh inactive, PHOSPHO1 inh inactive, KCNK3 block inactive, KCNQ1 inh inactive and hERG rescue inactive.
For Clc1ccc2[nH]c3c(NCCN4CCOCC4)ncnc3c2c1 the results were KCNQ1 pot inactive, KCNK9 inh inactive, PHOSPHO1 inh inactive, KCNK3 block inactive, KCNQ1 inh inactive and hERG rescue inactive.
Screening COc1ccc([N+](=O)[O-])cc1-c1[nH]c(-c2ccc(C(=O)O)cc2)nc1-c1ccccc1 returned KCNQ1 pot inactive, KCNK9 inh inactive, PHOSPHO1 inh inactive, KCNK3 block inactive, KCNQ1 inh inactive and hERG rescue inactive.
For COC(=O)C1=C(C(=O)OC)[C@@H]2N(Cc3ccccc3)c3ccccc3[C@@]23C[C@@H](C(=O)OC)N(C(=O)CC(C)C)C3=N1 the results were KCNQ1 pot inactive, KCNK9 inh -7.9, PHOSPHO1 inh inactive, KCNK3 block inactive, KCNQ1 inh inactive and hERG rescue inactive.
`COc1ccccc1NC(=S)N(CCc1c(C)[nH]c2ccccc12)Cc1cccs1` gave KCNQ1 pot inactive, KCNK9 inh inactive, PHOSPHO1 inh inactive, KCNK3 block inactive, KCNQ1 inh inactive and hERG rescue inactive.
For CCOC(=O)c1[nH]c2cc(OC)c(OC)cc2c1NC(=O)c1ccc2c(c1)OCO2 the results were KCNQ1 pot inactive, KCNK9 inh inactive, PHOSPHO1 inh 68, KCNK3 block inactive, KCNQ1 inh inactive and hERG rescue inactive.

High-throughput results (PubChem BioAssay)
